Data published in ChEMBL document CHEMBL1132231, “New generation dopaminergic agents. 6. Structure-activity relationship studies of a series of 4-(aminoethoxy)indole and 4-(aminoethoxy)indolone derivatives based on the newly discovered 3-hydroxyphenoxyethylamine D2 template” (J Med Chem, 1999).

What was measured:
[1] = molecular target: T1, 5-hydroxytryptamine receptor 1A (Rattus norvegicus, UniProt P19327); experiment: In vitro binding affinity towards 5-hydroxytryptamine 1A receptor by the displacement of [3H]8-OH-DPAT radioligand in rat hippocampal homogenates; format: tissue-based, Hippocampus
T1 sequence (P19327 whole entry): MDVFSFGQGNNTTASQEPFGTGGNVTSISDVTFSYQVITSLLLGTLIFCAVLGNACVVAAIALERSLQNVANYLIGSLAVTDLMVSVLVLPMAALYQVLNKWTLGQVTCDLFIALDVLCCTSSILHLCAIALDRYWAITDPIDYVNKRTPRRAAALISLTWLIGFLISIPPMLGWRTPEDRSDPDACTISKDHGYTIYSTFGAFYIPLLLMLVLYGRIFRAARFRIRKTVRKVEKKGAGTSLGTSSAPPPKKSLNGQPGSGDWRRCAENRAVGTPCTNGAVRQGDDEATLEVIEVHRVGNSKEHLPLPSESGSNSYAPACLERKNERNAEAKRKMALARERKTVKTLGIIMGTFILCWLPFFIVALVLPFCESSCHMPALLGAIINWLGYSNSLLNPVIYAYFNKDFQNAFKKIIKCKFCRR

[2] = molecular target: T2, Adrenergic receptor alpha-1 (Rattus norvegicus, UniProt P15823+P23944+P43140); experiment: In vitro binding affinity towards alpha-1 adrenergic receptor by the displacement of [3H]prazosin radioligand in rat cortical homogenates
T2 sequence (P15823 whole entry): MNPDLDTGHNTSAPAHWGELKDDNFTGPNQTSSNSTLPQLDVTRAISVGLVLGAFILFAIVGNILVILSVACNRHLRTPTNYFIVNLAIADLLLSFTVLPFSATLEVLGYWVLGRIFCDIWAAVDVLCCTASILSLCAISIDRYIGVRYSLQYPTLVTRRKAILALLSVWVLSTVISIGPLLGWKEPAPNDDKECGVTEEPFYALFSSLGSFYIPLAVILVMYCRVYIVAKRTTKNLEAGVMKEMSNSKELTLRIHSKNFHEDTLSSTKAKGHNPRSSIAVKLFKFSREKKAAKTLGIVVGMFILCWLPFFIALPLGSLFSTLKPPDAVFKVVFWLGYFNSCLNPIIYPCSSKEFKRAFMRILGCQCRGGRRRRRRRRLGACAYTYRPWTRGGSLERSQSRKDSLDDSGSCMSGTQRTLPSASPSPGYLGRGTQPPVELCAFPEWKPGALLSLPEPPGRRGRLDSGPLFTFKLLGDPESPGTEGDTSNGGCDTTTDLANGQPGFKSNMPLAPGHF
T2 sequence (P23944 whole entry): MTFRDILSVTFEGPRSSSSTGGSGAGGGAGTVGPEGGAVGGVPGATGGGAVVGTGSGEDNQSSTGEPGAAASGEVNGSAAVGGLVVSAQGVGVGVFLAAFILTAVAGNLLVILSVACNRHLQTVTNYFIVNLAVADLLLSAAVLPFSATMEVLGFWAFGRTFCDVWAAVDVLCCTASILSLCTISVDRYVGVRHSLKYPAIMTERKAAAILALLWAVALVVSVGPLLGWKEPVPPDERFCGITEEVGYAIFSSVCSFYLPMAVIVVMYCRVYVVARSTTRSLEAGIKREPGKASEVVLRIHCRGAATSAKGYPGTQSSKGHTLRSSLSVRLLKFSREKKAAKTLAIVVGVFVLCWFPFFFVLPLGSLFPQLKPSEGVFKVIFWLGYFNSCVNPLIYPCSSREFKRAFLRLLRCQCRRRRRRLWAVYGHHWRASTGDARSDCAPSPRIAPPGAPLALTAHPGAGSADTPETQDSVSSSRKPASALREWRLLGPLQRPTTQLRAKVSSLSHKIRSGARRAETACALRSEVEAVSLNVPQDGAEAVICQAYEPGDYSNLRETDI
T2 sequence (P43140 whole entry): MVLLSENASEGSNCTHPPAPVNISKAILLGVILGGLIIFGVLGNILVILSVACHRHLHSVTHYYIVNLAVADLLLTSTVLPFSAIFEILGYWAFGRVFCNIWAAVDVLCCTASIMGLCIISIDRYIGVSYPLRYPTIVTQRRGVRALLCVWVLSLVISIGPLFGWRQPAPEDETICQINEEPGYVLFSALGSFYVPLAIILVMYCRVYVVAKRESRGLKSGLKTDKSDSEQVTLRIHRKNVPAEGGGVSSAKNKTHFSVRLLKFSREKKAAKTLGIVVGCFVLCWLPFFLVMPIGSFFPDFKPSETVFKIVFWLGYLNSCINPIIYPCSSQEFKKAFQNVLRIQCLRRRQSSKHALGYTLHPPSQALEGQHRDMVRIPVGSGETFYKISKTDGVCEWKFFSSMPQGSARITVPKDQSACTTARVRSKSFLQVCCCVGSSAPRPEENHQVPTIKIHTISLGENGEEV
How it was run: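 Rat cortical homogenates labelled with [3H]prazosin (0.2 nM), incubated 30 min at 25 °C. Stopped with cold 50 mM Tris pH 7.4, then rapid filtration. Triplicate, at least eight concentrations. Nonlinear regression gave IC50, converted to apparent Ki by Cheng-Prusoff. Means of at least two experiments ± SEM; values without SEM are single determinations.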

D(2) dopamine receptor [3] = molecular target: T3, D(2) dopamine receptor (Rattus norvegicus, UniProt P61169); experiment: In vitro high binding affinity towards Dopamine receptor D2 by the displacement of [3H]quinpirole radioligand in rat striatal membranes; format: cell membranes, Membrane
D(2) dopamine receptor [4] = molecular target: T3, D(2) dopamine receptor; experiment: In vitro low binding affinity towards Dopamine receptor D2 by the displacement of [3H]spiperone radioligand in rat striatal membranes; format: cell membranes, Membrane
[5] = molecular target: D(2) dopamine receptor (Rattus norvegicus) (UniProt P61169); experiment: Ratio of Dopamine D2 receptor (low)and Dopamine D2 receptor (high)
How it was run: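 Ratio Ki(low)/Ki(high). Ki(low) comes from displacement of 1 nM [3H]spiperone in striatal membranes with 1 mM GppNHp and NaCl, 37 °C for 5 min. […] Both Ki values derived by Cheng-Prusoff from nine concentrations in triplicate; the ratio serves as an estimate of intrinsic activity.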

T3 sequence (P61169 whole entry): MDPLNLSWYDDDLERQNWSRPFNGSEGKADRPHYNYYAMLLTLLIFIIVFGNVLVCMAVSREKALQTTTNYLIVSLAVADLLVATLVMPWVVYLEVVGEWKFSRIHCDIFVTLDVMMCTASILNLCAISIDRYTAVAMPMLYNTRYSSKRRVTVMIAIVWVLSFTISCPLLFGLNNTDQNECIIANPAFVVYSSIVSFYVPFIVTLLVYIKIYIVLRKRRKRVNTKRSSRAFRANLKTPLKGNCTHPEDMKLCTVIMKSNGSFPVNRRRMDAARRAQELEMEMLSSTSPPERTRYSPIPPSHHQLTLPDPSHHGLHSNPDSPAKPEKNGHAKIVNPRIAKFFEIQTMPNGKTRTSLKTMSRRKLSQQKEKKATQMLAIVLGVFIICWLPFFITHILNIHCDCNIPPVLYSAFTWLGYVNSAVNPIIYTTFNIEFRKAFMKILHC
D(2) dopamine receptor (Rattus norvegicus), sequence (P61169 whole entry): as above

Structure (SMILES)	Ki [1]	Ki [2]	Ki (D(2) dopamine receptor [3])	Ki (D(2) dopamine receptor [4])	Ratio [5]
Clc1ccc(CNCCOc2ccc(Cl)c3[nH]cc(Cl)c23)cc1	–	458 nM	77.1 nM	29.8 nM	0.4
Oc1cccc(OCCNCc2ccccc2)c1	1780 nM	5291 nM	–	115 nM	32
CCCCNCCOc1ccc(Cl)c2c1CC(=O)N2	–	11 nM	0.84 nM	14.6 nM	17
Clc1ccc(OCCNCc2cccs2)c2c(Cl)c[nH]c12	–	–	12.3 nM	38.4 nM	3
Oc1ccc2c(c1)O[C@@H](CNCc1ccccc1)CN2	–	–	6.7 nM	130 nM	–
Fc1ccc(CNCCOc2ccc(Cl)c3[nH]cc(Cl)c23)cc1	685 nM	229 nM	50 nM	59.5 nM	1
O=C(c1c[nH]c2c(Cl)ccc(OCCNCc3ccccc3)c12)C(F)(F)F	51 nM	97.5 nM	–	–	–
Clc1ccc(OCCNCc2ccccc2)c2cc[nH]c12	193 nM	138.5 nM	7.4 nM	14.4 nM	2
c1ccc(CCCCNCCOc2cccc3[nH]ccc23)cc1	0.4 nM	11.5 nM	5.3 nM	14.4 nM	3
CNCCOc1cccc2c1CC(=O)N2	276 nM	1057 nM	2 nM	147 nM	74
Clc1ccc(OCCNCc2ccccc2)c2c(Cl)c[nH]c12	219 nM	66 nM	7 nM	19.9 nM	3

Further lines, results first:

Ki [1]	Ki [2]	Ki (D(2) dopamine receptor [3])	Ki (D(2) dopamine receptor [4])	Ratio [5]	Structure (SMILES)
121 nM	154 nM	0.63 nM	9 nM	14	O=C1Cc2c(OCCNCc3ccc4ccccc4c3)ccc(F)c2N1
12 nM	26 nM	0.15 nM	3.03 nM	20	O=C1Cc2c(OCCNCCCc3c[nH]c4ccccc34)ccc(F)c2N1
17 nM	143 nM	0.55 nM	4.27 nM	8	O=C1Cc2c(OCCN3CCc4ccccc4C3)ccc(Cl)c2N1
8.5 nM	165 nM	0.14 nM	5.9 nM	42	O=C1Cc2c(ccc3c2O[C@@H](CNCc2ccccc2)CC3)N1
1170 nM	334 nM	0.64 nM	5.5 nM	9	Cc1ccc(CNCCOc2ccc(Cl)c3c2CC(=O)N3)cc1
38 nM	268 nM	17.4 nM	46.7 nM	3	O=C1Cc2c(OCCNCc3ccc(-c4ccccc4)cc3)ccc(Cl)c2N1
8 nM	41 nM	2.6 nM	23.4 nM	9	CN(CCOc1ccc(Cl)c2c1CC(=O)N2)Cc1ccccc1
25 nM	25 nM	12.1 nM	916 nM	76	NCCOc1ccc(F)c2c1CC(=O)N2
2660 nM	350 nM	0.41 nM	2.8 nM	7	O=C1Cc2c(OCCNCc3ccccc3)ccc(Cl)c2N1
253 nM	9.5 nM	3.1 nM	24.1 nM	8	CN(CCCC(=O)c1ccc(F)cc1)CCOc1cccc2c1CC(=O)N2
1.9 nM	13 nM	0.23 nM	2.06 nM	9	O=C1Cc2c(cccc2OCCNCCCCc2ccccc2)N1
13 nM	268 nM	2.08 nM	16 nM	7	O=C1Cc2c(OCCN3Cc4ccccc4C3)ccc(F)c2N1
6560 nM	431 nM	1.3 nM	13.8 nM	11	O=C1Cc2c(OCCNCc3ccc(F)cc3)ccc(Cl)c2N1
